Assay results reported in ChEMBL document CHEMBL1155234, “Dialkylamino and nitrogen heterocyclic analogues of hexadecylphosphocholine and cetyltrimetylammonium bromide: effect of phosphate group and environment of the ammonium cation on their biological activity” (Eur J Med Chem, 2009).
Values after ≈ are worked out from the molar mass of the structure shown.

Experiments:
Jurkat = assay: Cytotoxicity against human Jurkat cells after 72 hrs by MTT assay; type: functional, cell-based
How it was run: (§1)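 MTT end-point assay. Cells were exposed to compound at 1×10^-4 to 1×10^-8 mol l⁻¹ final for 72 h. Seeding was 3×10^3 cells ml⁻¹ for A-549, MCF-7 and MDA-MB-231; 5×10^3 for HeLa; 1×10^4 for Jurkat and CCRF-CEM. Media were DMEM/10% FCS (A-549, MCF-7, MDA-MB-231) or RPMI-HEPES/10% FCS (others). Formazan was dissolved in SDS for 12 h and read at 540 nm against untreated control, in triplicate. IC50 was curve-fitted.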

CCRF-CEM = assay: Cytotoxicity against human CCRF-CEM cells after 72 hrs by MTT assay; type: functional, cell-based; how it was run: as §1
HeLa = assay: Cytotoxicity against human HeLa cells after 72 hrs by MTT assay; type: functional, cell-based; how it was run: as §1
MDA-MB-231 = assay: Cytotoxicity against human MDA-MB-231 cells after 72 hrs by MTT assay; type: functional, cell-based; conditions: MDA-MB-231, 72 h; how it was run: as §1
MCF7 = assay: Cytotoxicity against human MCF7 cells after 72 hrs by MTT assay; type: functional, cell-based; conditions: MCF7, 72 h; how it was run: as §1
A549 = assay: Cytotoxicity against human A549 cells after 72 hrs by MTT assay; type: functional, cell-based; conditions: A549, 72 h; how it was run: as §1
Candida albicans = assay: Antifungal activity against Candida albicans CCM 8186 assessed as inhibition of colony formation after 24 hrs; type: functional
How it was run: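 C. albicans came from 24-h Sabouraud agar cultures and was suspended at 5×10^5 cells ml⁻¹ in physiological solution pH 7.2, adjusted to A540 = 0.35. It was mixed with aqueous compound and double-concentrated Sabouraud medium and incubated 24 h at 37 °C. Each well was then subcultured on Sabouraud agar for 24 h at 37 °C. MFC was the lowest concentration giving no colonies.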

Acanthamoeba lugdunensis = assay: Trophocidal activity against Acanthamoeba lugdunensis assessed as viability for 14 days by trypan blue exclusion assay; type: functional
How it was run: (§2)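 Trophozoites were grown axenically in PYG medium and seeded at 2×10^5 cells ml⁻¹ (100 µl), then mixed with compound in PYG at 37 °C. APCs were tested at 25–800 µM (six levels) and QUATs at 7.25–100 µM (five levels). Viability was scored by trypan blue exclusion. Eradication was confirmed by transfer to fresh PYG with growth monitored for 14 days. MTC was the lowest concentration giving 100% eradication.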

[1] = Toxicity in human erythrocytes assessed as hemolysis after 1 hr; type: cell-based, Erythrocyte
How it was run: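 Citrated human blood erythrocytes were washed three times in Ca/Mg-free PBS (2000g, 10 min) and resuspended in glucose-containing phosphate buffer, pH 7.4. They were diluted 1:10 into compound-containing buffer to a final 6.7–6.8×10^7 cells ml⁻¹ and incubated 1 h at 37 °C with shaking. After centrifugation, supernatant absorbance at 542 nm was compared with fully lysed controls (CTAB).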

Acanthamoeba castellanii = assay: Trophocidal activity against Acanthamoeba castellanii 1BU assessed as viability for 14 days by trypan blue exclusion assay; type: functional; how it was run: as §2
Acanthamoeba polyphaga = assay: Trophocidal activity against Acanthamoeba polyphaga 5SU assessed as viability for 14 days by trypan blue exclusion assay; type: functional; how it was run: as §2
Acanthamoeba lenticulata = assay: Trophocidal activity against Acanthamoeba lenticulata 72/2 assessed as viability for 14 days by trypan blue exclusion assay; type: functional; how it was run: as §2

For `CCCCCCCCCCCCCCCCOP(=O)([O-])OCC[N+]1(C)CCCCCCC1`, the IC50 (Jurkat) was 38.6 µM, the IC50 (CCRF-CEM) was 43.8 µM and the IC50 (HeLa) was 55 µM. It also gave an IC50 (MDA-MB-231) of 45.6 µM, an IC50 (MCF7) of 53.3 µM and an IC50 (A549) of 55000 nM. It also gave an MFC (Candida albicans; CCM 8186, 24 h) of 8 µM (≈ 3.81 µg/mL), an MTC (Acanthamoeba lugdunensis) of 50 µM and an EC50 at 1 hr [1] of 30 µM.

Molecule `CCCCCCCCCCCCCCCC[N+](C)(CCC)CCC.[Br-]` has an IC50 (Jurkat) of 0.85 µM, an IC50 (CCRF-CEM) of 1.96 µM and an IC50 (HeLa) of 1.68 µM. The IC50 (MDA-MB-231) was 4.27 µM, the IC50 (MCF7) was 0.8 µM and the IC50 (A549) was 750 nM. For the same molecule, the MFC (Candida albicans; CCM 8186, 24 h) was 19 µM, the MTC (Acanthamoeba lugdunensis) was 25 µM and the EC50 at 1 hr [1] was 30 µM.

With `CCCCCCCCCCCCCCCC[N+]1(C)CCCC1.[Br-]` the IC50 (Jurkat) was 0.82 µM, the IC50 (CCRF-CEM) was 1.35 µM and the IC50 (HeLa) was 2.29 µM. The IC50 (MDA-MB-231) was 3.8 µM, the IC50 (MCF7) was 0.62 µM and the IC50 (A549) was 530 nM. It also gave an MFC (Candida albicans; CCM 8186, 24 h) of 10 µM, an MTC (Acanthamoeba lugdunensis) of 12.5 µM and an EC50 at 1 hr [1] of 35 µM.

`CCCCCCCCCCCCCCCC[N+]1(C)CCCCCC1.[Br-]` showed an IC50 (Jurkat) of 0.8 µM, an IC50 (CCRF-CEM) of 1 µM and an IC50 (HeLa) of 1.82 µM. It also gave an IC50 (MDA-MB-231) of 2.84 µM, an IC50 (MCF7) of 0.72 µM and an IC50 (A549) of 670 nM. It also gave an MFC (Candida albicans; CCM 8186, 24 h) of 9 µM, an MTC (Acanthamoeba lugdunensis) of 12.5 µM and an EC50 at 1 hr [1] of 35 µM.

`CCCCCCCCCCCCCCCCOP(=O)([O-])OCC[N+]1(C)CCCCC1` showed an IC50 (Jurkat) of 14 µM, an IC50 (CCRF-CEM) of 11.2 µM and an IC50 (HeLa) of 57.2 µM. The IC50 (MDA-MB-231) was 51.7 µM, the IC50 (MCF7) was 54.8 µM and the IC50 (A549) was over 100000 nM. For the same molecule, the MFC (Candida albicans; CCM 8186, 24 h) was 8 µM (≈ 3.58 µg/mL), the MTC (Acanthamoeba lugdunensis) was 200 µM and the EC50 at 1 hr [1] was 25 µM.

Work on `CCCCCCCCCCCCCCCCOP(=O)([O-])OCC[N+]1(C)CCCC1` yielded an IC50 (Jurkat) of 10 µM, an IC50 (CCRF-CEM) of 9.3 µM and an IC50 (HeLa) of 46.2 µM. It also gave an IC50 (MDA-MB-231) of 37.9 µM, an IC50 (MCF7) of 39.3 µM and an IC50 (A549) of 53200 nM. It also gave an MFC (Candida albicans; CCM 8186, 24 h) of 8 µM (≈ 3.47 µg/mL), an MTC (Acanthamoeba lugdunensis) of 200 µM and an EC50 at 1 hr [1] of 30 µM.

For `CCCCCCCCCCCCCCCC[N+]1(C)CCCCC1.[Br-]`, the IC50 (Jurkat) was 0.72 µM, the IC50 (CCRF-CEM) was 0.92 µM and the IC50 (HeLa) was 1.47 µM. For the same molecule, the IC50 (MDA-MB-231) was 3.86 µM, the IC50 (MCF7) was 0.59 µM and the IC50 (A549) was 630 nM. For the same molecule, the MFC (Candida albicans; CCM 8186, 24 h) was 10 µM, the MTC (Acanthamoeba lugdunensis) was 12.5 µM and the EC50 at 1 hr [1] was 35 µM.

`CCCCCCCCCCCCCCCC[N+](C)(CC)CC.[Br-]` gave an IC50 (Jurkat) of 0.8 µM, an IC50 (CCRF-CEM) of 2.1 µM and an IC50 (HeLa) of 1.38 µM. It also gave an IC50 (MDA-MB-231) of 4.9 µM, an IC50 (MCF7) of 0.65 µM and an IC50 (A549) of 620 nM. For the same molecule, the MFC (Candida albicans; CCM 8186, 24 h) was 10 µM, the MTC (Acanthamoeba lugdunensis) was 25 µM and the EC50 at 1 hr [1] was 40 µM.

`CCCCCCCCCCCCCCCCOP(=O)([O-])OCC[N+](C)(CC)CC` showed an IC50 (Jurkat) of 19.6 µM, an IC50 (CCRF-CEM) of 9 µM and an IC50 (HeLa) of 49.4 µM. For the same molecule, the IC50 (MDA-MB-231) was 34.4 µM, the IC50 (MCF7) was 53.7 µM and the IC50 (A549) was 59400 nM. It also gave an MFC (Candida albicans; CCM 8186, 24 h) of 4 µM (≈ 1.74 µg/mL), an MTC (Acanthamoeba lugdunensis) of 200 µM and an EC50 at 1 hr [1] of 30 µM.

`CCCCCCCCCCCCCCCCOP(=O)([O-])OCC[N+](C)(C)C` [MILTEFOSINE] showed an IC50 (Jurkat) of 10 µM, an IC50 (CCRF-CEM) of 13.5 µM and an IC50 (HeLa) of 41.6 µM. It also gave an IC50 (MDA-MB-231) of 37.6 µM, an IC50 (MCF7) of 39.2 µM and an IC50 (A549) of 44700 nM. It also gave an MFC (Candida albicans; CCM 8186, 24 h) of 4 µM (≈ 1.63 µg/mL), an MTC (Acanthamoeba lugdunensis) of 400 µM and an EC50 at 1 hr [1] of 30 µM. For the same molecule, the MTC (Acanthamoeba castellanii) was 31.25 µM, the MTC (Acanthamoeba polyphaga) was 31.25 µM and the MTC (Acanthamoeba lenticulata) was 20 µM.

In the case of `CCCCCCCCCCCCCCCCOP(=O)([O-])OCC[N+](C)(CCC)CCC`, the IC50 (Jurkat) is reported as 28.6 µM, the IC50 (CCRF-CEM) is reported as 19.2 µM and the IC50 (HeLa) is reported as 55 µM. For the same molecule, the IC50 (MDA-MB-231) was 40.6 µM, the IC50 (MCF7) was 50.6 µM and the IC50 (A549) was 55000 nM. The MFC (Candida albicans; CCM 8186, 24 h) was 16 µM (≈ 7.42 µg/mL), the MTC (Acanthamoeba lugdunensis) was 400 µM and the EC50 at 1 hr [1] was 30 µM.

`CCCCCCCCCCCCCCCC[N+]1(C)CCCCCCC1.[Br-]` showed an IC50 (Jurkat) of 0.78 µM, an IC50 (CCRF-CEM) of 1 µM and an IC50 (HeLa) of 1.43 µM. For the same molecule, the IC50 (MDA-MB-231) was 4.12 µM, the IC50 (MCF7) was 0.94 µM and the IC50 (A549) was 850 nM. For the same molecule, the MFC (Candida albicans; CCM 8186, 24 h) was 9 µM, the MTC (Acanthamoeba lugdunensis) was 12.5 µM and the EC50 at 1 hr [1] was 30 µM.

Cetyltrimethylammonium bromide gave an MFC (Candida albicans) of 21 µM and an MTC (Acanthamoeba lugdunensis) of 25 µM.

`CCCCCCCCCCCCCCCC[N+]1(C)CCOCC1.[Br-]` showed an IC50 (Jurkat) of 3.57 µM, an IC50 (CCRF-CEM) of 4.16 µM and an IC50 (HeLa) of 5.61 µM. The IC50 (MDA-MB-231) was 5.75 µM, the IC50 (MCF7) was 0.89 µM and the IC50 (A549) was 870 nM. It also gave an MFC (Candida albicans; CCM 8186, 24 h) of 24 µM, an MTC (Acanthamoeba lugdunensis) of 50 µM and an EC50 at 1 hr [1] of 45 µM.

Molecule `CCCCCCCCCCCCCCCCOP(=O)([O-])OCC[N+]1(C)CCCCCC1` has an IC50 (Jurkat) of 18.2 µM, an IC50 (CCRF-CEM) of 9.8 µM and an IC50 (HeLa) of 53.1 µM. The IC50 (MDA-MB-231) was 49.8 µM, the IC50 (MCF7) was 51.5 µM and the IC50 (A549) was 55100 nM. The MFC (Candida albicans; CCM 8186, 24 h) was 8 µM (≈ 3.69 µg/mL), the MTC (Acanthamoeba lugdunensis) was 50 µM and the EC50 at 1 hr [1] was 25 µM.

For `CCCCCCCCCCCCCCCCOP(=O)([O-])OCC[N+]1(C)CCOCC1`, the IC50 (Jurkat) was 7.7 µM, the IC50 (CCRF-CEM) was 8.25 µM and the IC50 (HeLa) was 21.7 µM. It also gave an IC50 (MDA-MB-231) of 11.4 µM, an IC50 (MCF7) of 22.4 µM and an IC50 (A549) of 42000 nM. It also gave an MFC (Candida albicans; CCM 8186, 24 h) of 8 µM (≈ 3.6 µg/mL), an MTC (Acanthamoeba lugdunensis) of 200 µM and an EC50 at 1 hr [1] of 30 µM.

Work on `CCCCCCCCCCCCCCCC[N+](C)(CCCC)CCCC.[Br-]` yielded an IC50 (Jurkat) of 0.76 µM, an IC50 (CCRF-CEM) of 0.91 µM and an IC50 (HeLa) of 0.9 µM. For the same molecule, the IC50 (MDA-MB-231) was 2.55 µM, the IC50 (MCF7) was 0.68 µM and the IC50 (A549) was 640 nM. The MFC (Candida albicans; CCM 8186, 24 h) was 9 µM, the MTC (Acanthamoeba lugdunensis) was 25 µM and the EC50 at 1 hr [1] was 25 µM.
